According to ChEMBL document CHEMBL1157670, “Total synthesis and cytotoxicity evaluation of all ochratoxin A stereoisomers” (Bioorg Med Chem, 2010):

What was measured:
Assay type in all cases: functional, cell-based
HepG2 [1] = experiment: Cytotoxicity against human HepG2 cells after 48 hrs by WST8 assay; conditions: for IC50: HepG2, 48 h
In short: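 Hep G2 cells grown in DMEM + 10% FCS (37 °C, 8.5% CO2), seeded 4×10^3/well for 48 h, then 24 h serum-free at ~80% confluence. Compound from 1 mM methanol stock, 10 nM–50 µM, 48 h, serum-free; solvent controls. Then WST-8 for 1 h at 37 °C, absorbance 450 nm, normalized to untreated control. Triplicate, three independent passages (n = 9).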

HepG2 [2] = experiment: Cytotoxicity against human HepG2 cells assessed as LDH release after 48 hrs by microplate reader method
In short: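 Hep G2 cells in DMEM/10% FCS, seeded 2×10^4/well, switched to serum-free after 48 h at ~80% confluence. After 24 h, compound added at 10 nM–50 µM (1 mM methanol stock) for 48 h. Cells lysed on ice with 1% Triton X-100 Tris buffer. Lysate and medium LDH read kinetically as NADH loss ([…], 10 mM pyruvate, HEPES pH 7.0) at 340 nm over 60 min at 37 °C. Released vs total LDH normalized to positive and negative controls. n = 9.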

HepG2 [3] = experiment: Induction of apoptosis in human HepG2 cells assessed as caspase 3 activation after 24 hrs by fluorescence assay; conditions: HepG2, 24 h
In short: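 Hep G2 cells seeded 2×10^4/well and made serum-free as for the other assays. Compound given at 10 nM–50 µM (1 mM methanol stock) for 24 h. Lysed on ice in 0.1% Triton X-100 buffer, pH 7.5, then centrifuged. Supernatant incubated 1 h at 37 °C with 8 µM DEVD-AFC in PIPES/CHAPS/DTT buffer. AFC fluorescence (ex 400/em 505 nm) quantified against an AFC standard and normalized to BCA protein. n = 9.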

## C[C@@H]1Cc2c(Cl)cc(C(=O)N[C@H](Cc3ccccc3)C(=O)O)c(O)c2C(=O)O1 [3R14R-OCHRATOXIN A]
HepG2 [1]
  Activity: Dose-dependent effect
  IC50: 3200 nM
HepG2 [2]
  Activity: Dose-dependent effect
HepG2 [3]
  EC50: > 10000 nM

## C[C@@H]1Cc2c(Cl)cc(C(=O)N[C@@H](Cc3ccccc3)C(=O)O)c(O)c2C(=O)O1 [3R14S-OCHRATOXIN A]
HepG2 [1]
  Activity: Dose-dependent effect
  IC50: 300 nM
HepG2 [2]
  Activity: Dose-dependent effect
HepG2 [3]
  EC50: 60 nM

## C[C@H]1Cc2c(Cl)cc(C(=O)N[C@@H](Cc3ccccc3)C(=O)O)c(O)c2C(=O)O1 [3S14S-OCHRATOXIN A]
HepG2 [1]
  Activity: Dose-dependent effect
  IC50: 400 nM
HepG2 [2]
  Activity: Dose-dependent effect
HepG2 [3]
  EC50: 80 nM

## C[C@H]1Cc2c(Cl)cc(C(=O)N[C@H](Cc3ccccc3)C(=O)O)c(O)c2C(=O)O1 [3S14R-OCHRATOXIN A]
HepG2 [1]
  Activity: Dose-dependent effect
  IC50: 5000 nM
HepG2 [2]
  Activity: Dose-dependent effect
HepG2 [3]
  EC50: 3800 nM
